Compound activity from PubChem.
A selection: hits, their analogues and other compounds. The true share with any hit is near 4.9%.
HSF1 inh: HSF1 inhibitors in luciferase reporter cells, primary screen, cell-based, NIH3T3, luminescence; 0.77% of 300,000 active; NIH3T3-HGL HSE-luciferase, MG132-induced, luminescence 8 h; hits give low values; activity change, negative = inhibition, % at 7.5 µM (by protocol);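 active = more than half of replicate wells show activity change below -50%, luminescence cut by over half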;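 note: luciferase reports HSF-1 transcriptional activity via heat shock element; 0% = median of DMSO wells and -100% = zero luminescence signal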
HSF-1 act: HSF-1 activators, primary screen, NIH3T3-HGL cells, MG132 stress, luminescence, single point; NIH3T3-HGL HSF-1 luciferase reporter, 8 h; 100% = twice DMSO control signal; AID 504408, 2011; 1.7% of 300,000 active; activation, % at 9 µM;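 active = mean replicate activation of at least 50% with a set share of replicates each reaching 50%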;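 note: 0% = median of the neutral control wells and 100% = twice that signal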
CHT PAM: CHT positive allosteric modulators, primary screen, cell-based, membrane potential dye, choline EC20; CHT-expressing cells; hits give high values; LV-AA mutant CHT in HEK293 cells; B-score at 10 µM; 0.49% of 310,000 active; AID 488977, 2010;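 active = initial fluorescence not abnormally high and integrated response B-score, plate-corrected, over 3 SD above library mean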
CHT block: inhibitors of human choline transporter CHT | B-score at 10 µM | 0.86% of 310,000 active | CHT-expressing cells, membrane potential dye, choline response; hits give low values;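 active = B-score over 3 SD under the library average, and starting fluorescence ratio not unusually high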;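 note: choline stimulus applied at its EC90 after an EC20 pre-addition; B-score computed on integrated fluorescence ratio after choline addition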
PHOSPHO1 block: PubChem AID 1565. Phosphoethanolamine/phosphocholine phosphatase (Homo sapiens), Q8TCT1. recombinant PHOSPHO1, absorbance phosphatase assay. inhibition, % at 13.3 µM. 1.1% of 290,000 active; in the data active = inhibition above about 60%
Target sequence (Q8TCT1 whole entry, looked up): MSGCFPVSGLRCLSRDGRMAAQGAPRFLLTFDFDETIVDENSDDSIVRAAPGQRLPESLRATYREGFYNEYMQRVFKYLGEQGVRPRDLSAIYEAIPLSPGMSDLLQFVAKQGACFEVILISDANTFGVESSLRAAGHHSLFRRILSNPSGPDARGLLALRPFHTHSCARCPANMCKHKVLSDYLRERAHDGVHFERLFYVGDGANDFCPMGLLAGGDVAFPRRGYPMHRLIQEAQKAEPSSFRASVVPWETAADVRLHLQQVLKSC
Hep lipid drop: inhibitors of hepatocyte lipid droplet formation, primary screen, imaging, high-throughput imaging, BODIPY stain; inhibition, % at 6.5 µM; AML12 mouse hepatocytes, oleate lipid droplets; 0.4% of 240,000 active;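 active = lipid droplet intensity inhibited by at least 50%, with more than 500 cells counted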
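Material – AML12 mouse liver cells · Also added – oleate loading, 100 µM · Compound dosing – 6.5 µM single-point dosing · Times – overnight treatment with compound plus oleate · Measured by – fluorescence imaging, 20x objective, two fields per well · Read-out – percent inhibition of filter-corrected integrated lipid droplet intensity per well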
Numbers without * were called inactive; i = inactive; ? = inconclusive; . = no result shown.

SMILES | HSF1 inh | HSF-1 act | CHT PAM | CHT block | PHOSPHO1 block | Hep lipid drop
Cc1ccc2cccc(OCCCOc3ccccc3F)c2n1 | 12.3 | 8.2 | i | i | 8.5 | -2.9
CCOC(=O)c1ccc(NC(=O)C2CCN(S(=O)(=O)c3c(C)nn(C)c3C)CC2)cc1 | -13.6 | -15.8 | i | i | 17.6 | -7.3
Cc1cccc(NC(=O)C(=O)NCC2CCCN2S(=O)(=O)c2cccs2)c1C (configuration not stated) | 1.6 | 13.2 | i | i | . | .
O=C(c1cccc2ccccc12)N1CCN=C1SCc1ccc([N+](=O)[O-])cc1 | 7.5 | 43.2 | i | i | -18.9 | -32.2
COc1ccc(CN2CCc3c([nH]c4ccccc34)C2)cc1Br | -14.7 | -10.4 | i | i | 29.1 | .
CC(=O)NS(=O)(=O)c1ccc(NC(=S)NC(=O)CC(C)C)cc1 | -1.2 | -0.5 | i | i | -5.9 | -11.7
COc1ccccc1Nc1nc(-c2sc(NC(=O)CC(C)C)nc2C)cs1 | 7.2 | 8.6 | i | i | 76.8* | .
Oc1ccccc1-c1n[nH]c(=S)n1Cc1ccco1 | -0.2 | 13.3 | i | i | 94.5* | -2.4
Cc1ccc(O)c(C(=O)/C=C/c2ccc3c(c2)OCCCO3)c1 | 278.0 | 447.6* | i | i | 4.9 | -31.6
O=C(CN1CCCC1)Nc1cc(F)ccc1F | 1.1 | 3.8 | i | i | 20.5 | 2.5
COc1cc(OC)c2c(-c3ccccc3)cc(=O)oc2c1C(CCN1CCCC(C)C1)c1ccc2c(c1)OCO2 (configuration not stated) | 1.8 | -12.3 | i | i | 26.5 | -4.4
Cc1ccc2[nH]c(=O)c(C(c3nnnn3CC3CCCO3)N3CCCc4ccccc43)cc2c1 (configuration not stated) | 5.4 | -2.9 | i | i | 85.5* | .
Cc1cccc(NC(=O)COc2coc(CN3CCN(c4ccccc4)CC3)cc2=O)c1C | -2.0 | 10.0 | i | i | . | .
CCOC(=O)c1sc(NC(=O)CSc2nnc(Cc3ccccc3)o2)c(C#N)c1C | -2.4 | 9.9 | i | i | 86.1* | 4.1
O=C(COc1ccc(CO)cc1Cl)Nc1ccc(F)cc1 | 33.7 | 54.7* | i | i | 6.3 | 1.6
COCCCn1c(C(=O)NC2CCCCC2C)cc2c(=O)n3cccc(C)c3nc21 (configuration not stated) | 39.0 | 70.5* | i | i | 33.2 | 9.7
c1ccc(Cc2nnc3sc(-c4cccs4)nn23)cc1 | ? | -54.9 | i | i | 17.5 | 4.0
COC(=O)N(C)c1nc2ccccc2s1 | 4.3 | 13.1 | i | i | -5.5 | .
N#Cc1cc(Cl)c(NCC2CCCO2)cc1C#N (configuration not stated) | 49.5 | 88.6* | i | i | 18.9 | -32.9
CC(=O)NCCn1ccc2ccccc21 | 21.7 | 59.8* | i | i | 9.7 | 1.7
COc1ccccc1CNC(=O)C(c1ccccc1)c1ccccc1 | 6.1 | 6.7 | i | i | 29.1 | .
CCC1Oc2ccccc2N(CC(=O)NC2CCCCC2C)C1=O (configuration not stated) | 4.6 | 17.0 | i | i | 39.9 | -10.9
Cc1cccc(NC(=O)C2CCN(S(=O)(=O)c3ccc4c(c3)NC(=O)CO4)CC2)c1C | 24.2 | 72.8* | i | i | 29.3 | -4.3
C/C(=N/Nc1nc(-c2ccc(Cl)cc2)cs1)c1cccs1 | -8.0 | -11.4 | i | i | 92.4* | 11.9
Cc1ccccc1Nc1nc(-c2sc(NC(=O)c3ccco3)nc2C)cs1 | 11.3 | -12.8 | i | i | 65.6* | 38.6
SMILES | HSF1 inh | HSF-1 act | CHT PAM | CHT block | PHOSPHO1 block | Hep lipid drop
CCOC(=O)C1=C(COc2ccccc2)NC(=O)NC1c1ccc(Cl)cc1 (configuration not stated) | 12.3 | 21.2 | i | i | -1.7 | -21.9
CCCCNC(=O)/C(C#N)=c1\s/c(=C\c2ccccc2OC(F)F)c(=O)n1CCCOC | 0.0 | -1.3 | i | i | -18.6 | -5.2
CCOc1ccc(C)cc1S(=O)(=O)NC1CCCCC1 | 21.7 | 61.1* | i | i | 5.4 | -37.1
CCN(CC)CCn1c2c(c(SCC(=O)Nc3cccc4ccccc34)nc1=O)CCCC2 | 4.9 | 7.9 | i | i | . | .
NC(=O)c1c(N)sc2c1CCCC2 | -0.2 | -16.3 | i | i | 92.4* | .
Cc1ccc2cc(C#N)c(NCCNC(=S)NCCCN(C)C)nc2c1C | 2.9 | 6.5 | i | i | 64.2* | -34.7
C/C(Cc1ccccc1)=N\NC(=O)CNC(=O)/C=C\c1ccccc1 | 5.5 | 22.4 | i | i | -8.5 | 1.9
Cc1cccc(-n2c(-c3csc(C)c3)n[nH]c2=S)c1 | 6.4 | 33.0 | i | i | 99.2* | -4.5
C=CCS/C(=N\n1cnc2ccccc2c1=O)N(CC)CC | 4.1 | 1.9 | i | i | 10.8 | -3.3
N/C(=N\OC(=O)c1ccc2c(c1)OCO2)c1cccc([N+](=O)[O-])c1 | 50.4 | 58.6* | i | i | 54.2 | 1.7
Cc1ccc(C)c(N2CCN(C(=O)CN(C)S(=O)(=O)c3ccc4c(c3)CCC(=O)N4)CC2)c1 | -1.3 | 1.4 | i | i | -4.5 | .
CC(=O)Nc1nc(-c2ccc3ccccc3c2)cs1 | 43.1 | 87.2* | i | i | -4.7 | 8.5
CC(NC(=O)c1cc(-c2ccncc2)nc2ccc(Br)cc12)C1CCCO1 (configuration not stated) | 2.4 | -5.2 | i | i | 27.6 | -4.6
CC1Cc2ccccc2N1CC(=O)NC(=O)NC1CCCC1 (configuration not stated) | . | . | i | i | 4.6 | -0.4
COc1cc(C(=S)N(C)C)ccc1O | . | . | i | i | 69.2* | -0.8
O=C(Nc1ccccc1C(=O)N1CCCC1)c1ncoc1-c1cccc(Cl)c1 | 22.1 | 61.6* | i | i | 10.3 | -3.3
CC(C)CCN(CCC(C)C)C(=O)Cc1c(O)c2ccccc2[nH]c1=O | 21.7 | 53.0* | i | i | 11.6 | 8.9
COc1ccccc1CN1CCCC(CN(CCN(C)C)C(=O)C2CCCC2)C1 (configuration not stated) | -61.7* | -70.8 | i | i | 39.1 | -1.4
